Measurements: article PMC2824925 (Clinical pharmacology and therapeutics, 2009)
“Also recorded” adds a separate entry of the source. *1 amine or outer side, *2 acyl side, *3 side chain or, on linkers, in order; H or OH if unused. Where a SMILES comes first, the peptide text is derived from it. Bridges are numbered along the chain shown (N, C = ends). [ ]: non-standard residue; d: D form. The star is where a group is joined. hTyr(3S-OH,4S-OH,3'-OSO3H) = N[C@H](C(=O)O)[C@H](O)[C@@H](O)c1ccc(O)c(OS(=O)(=O)O)c1; Orn(4R-OH,5R-OH) = O=C([C@H](C[C@@H](O)[C@@H](O)N[*:3])N[*:1])[*:2]; Pro(3S-OH,4S-Me) = C[C@H]1CN[C@H](C(=O)O)[C@H]1O; X1 = CCCCCOc1ccc(-c2cc(-c3ccc(C(=O)*)cc3)no2)cc1; Gln(3R-OH) = NC(=O)C[C@@H](O)[C@H](N)C(=O)O; Hyp = O=C(O)[C@@H]1C[C@@H](O)CN1

Assays:
[1] = Plasma pharmacokinetics of repeat-dose intravenous micafungin in young infants; assay type: in vivo, human; conditions: for AUC(0-t): log-linear method; for Vd: Vdss/wt
Procedure, shortened: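 Infants aged >48 h to day of life 120 with suspected candidaemia or invasive candidiasis got test compound by 1-h IV infusion every 24 h. Blood samples (50–100 μl; ≤500 μl total, away from infusion site) were taken around the day-4 dose: pre-dose, end of infusion, and 2–4, 8–12 and 20–24 h. Plasma was measured by LC-MS/MS (LLOQ 0.05 μg/ml). Analysis was non-compartmental: CLss = dose/AUC0–24, AUC by log-linear method, observed Tmax.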

[2] = Safety and tolerability of repeat-dose micafungin in young infants; assay type: in vivo, human
Procedure, shortened: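 Multicentre open-label study: 7 mg/kg/day (≥1,000 g) or 10 mg/kg/day (<1,000 g) by 1-h IV infusion every 24 h for 4–5 days. Safety set: infants given ≥1 dose. Physical exams, haematology, serum chemistry and vital signs were taken at screening (≤72 h pre-dose) and until 72 h after the last dose. Investigators graded AEs for severity and drug relationship; treatment-emergent AEs counted through 72 h post-dose.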

[3] = infants weighing > 1,000 g, single dose 0.75, 1.5 or 3.0 mg/kg; cited from earlier work
[4] = adults, cited from earlier work
[5] = febrile neutropenic pediatric patients, Phase I; cited from earlier work
[6] = overall (7 and 10 mg/kg/day groups), day 4, n=12

CCCCCOc1ccc(-c2cc(-c3ccc(C(=O)N[C@H]4C[C@@H](O)[C@@H](O)NC(=O)[C@@H]5[C@@H](O)[C@@H](C)CN5C(=O)[C@H]([C@H](O)CC(N)=O)NC(=O)[C@H]([C@H](O)[C@@H](O)c5ccc(O)c(OS(=O)(=O)O)c5)NC(=O)[C@@H]5C[C@@H](O)CN5C(=O)[C@H]([C@@H](C)O)NC4=O)cc3)no2)cc1 [micafungin] (X1-[Orn(4R-OH,5R-OH)]T[Hyp][hTyr(3S-OH,4S-OH,3'-OSO3H)][Gln(3R-OH)][Pro(3S-OH,4S-Me)]; lactam 1-C)
Median total body clearance adjusted for weight, lower in infants ≥ 1,000 g than in infants < 1,000 g ([1]; 7 mg/kg/day (≥ 1,000 g) vs 10 mg/kg/day (< 1,000 g)): 21% | AUC0–24 of a single infant (highest observed) ([1]; 7 mg/kg/day group, subject 4, weight 4.5 kg, single infant): 643.2 µg·h/mL | CLss/wt, median (range) ([1]; 7 mg/kg/day, IV, day 4, infants ≥ 1,000 g, n=6): 0.4 (0.2–0.6) ml/min/kg | Tmax, median (range) ([1]; 10 mg/kg/day, 1-h IV infusion, day 4, infants < 1,000 g, n=6): 1.1 (1.0–1.1) h | CLss/wt, median (range) ([1]; 10 mg/kg/day, IV, day 4, infants < 1,000 g, n=6): 0.6 (0.4–0.8) ml/min/kg | CLss, median (range) ([1]; 10 mg/kg/day, IV, day 4, infants < 1,000 g, n=6, dose/AUC0–24): 0.4 (0.2–0.5) ml/min | AUC(0-t) ([1]; human, plasma, iv, 7 mg/kg/day, AUC0–24, mean (SD), 7 mg/kg/day, 1-h IV infusion, day 4, infants ≥ 1,000 g, n=6, plasma, SD): 308 µg·h/mL | AUC(0-t) ([1]; human, plasma, iv, 7 mg/kg/day, AUC0–24, median (range), 7 mg/kg/day, 1-h IV infusion, day 4, infants ≥ 1,000 g, n=6, plasma): 258 µg·h/mL | clearance ([1]; human, plasma, iv, 7 mg/kg/day, CLss, mean (SD), 7 mg/kg/day, IV, day 4, infants ≥ 1,000 g, n=6, dose/AUC0–24, SD): 0.9 mL/min | clearance ([1]; human, plasma, iv, 7 mg/kg/day, CLss, median (range), 7 mg/kg/day, IV, day 4, infants ≥ 1,000 g, n=6, dose/AUC0–24): 0.7 mL/min | clearance ([1]; human, plasma, iv, 7 mg/kg/day, CLss/wt, mean (SD), 7 mg/kg/day, IV, day 4, infants ≥ 1,000 g, n=6, SD): 0.4 mL/min/kg | clearance ([1]; human, plasma, iv, 7 mg/kg/day, CLss/wt, median (range), 7 mg/kg/day, IV, day 4, infants ≥ 1,000 g, n=6): 0.45 mL/min/kg | Vd ([1]; human, plasma, iv, 7 mg/kg/day, mean (SD), 7 mg/kg/day, IV, day 4, infants ≥ 1,000 g, n=6, SD): 0.391 L/kg | Vd ([1]; human, plasma, iv, 7 mg/kg/day, median (range), 7 mg/kg/day, IV, day 4, infants ≥ 1,000 g, n=6): 0.341 L/kg | AUC(0-t) ([1]; human, plasma, iv, 10 mg/kg/day, AUC0–24, median (range), 10 mg/kg/day, 1-h IV infusion, day 4, infants < 1,000 g, n=6, plasma): 291 µg·h/mL | clearance ([1]; human, plasma, iv, 10 mg/kg/day, CLss, mean (SD), 10 mg/kg/day, IV, day 4, infants < 1,000 g, n=6, dose/AUC0–24, SD): 0.4 mL/min | clearance ([1]; human, plasma, iv, 10 mg/kg/day, CLss/wt, mean (SD), 10 mg/kg/day, IV, day 4, infants < 1,000 g, n=6, SD): 0.6 mL/min/kg | clearance ([1]; human, plasma, iv, 10 mg/kg/day, CLss/wt, median (range), 10 mg/kg/day, IV, day 4, infants < 1,000 g, n=6): 0.57 mL/min/kg | Vd ([1]; human, plasma, iv, 10 mg/kg/day, mean (SD), 10 mg/kg/day, IV, day 4, infants < 1,000 g, n=6, SD): 0.51 L/kg | Vd ([1]; human, plasma, iv, 10 mg/kg/day, median (range), 10 mg/kg/day, IV, day 4, infants < 1,000 g, n=6): 0.543 L/kg | AUC(0-t) ([1]; human, plasma, iv, AUC0–24, mean (SD), overall (7 and 10 mg/kg/day groups), day 4, n=12, plasma, SD): 308 µg·h/mL | AUC(0-t) ([1]; human, plasma, iv, AUC0–24, median (range), overall (7 and 10 mg/kg/day groups), day 4, n=12, plasma): 275 µg·h/mL | clearance ([1]; human, plasma, iv, CLss/wt, mean (SD), overall (7 and 10 mg/kg/day groups), day 4, n=12, SD): 0.5 mL/min/kg | Tmax ([1]; human, plasma, iv, Tmax, mean (SD), overall (7 and 10 mg/kg/day groups), day 4, n=12, SD): 1.2 h | Vd ([1]; human, plasma, iv, mean (SD), overall (7 and 10 mg/kg/day groups), day 4, n=12, SD): 0.45 L/kg | Vd ([1]; human, plasma, iv, median (range), overall (7 and 10 mg/kg/day groups), day 4, n=12): 0.503 L/kg | CLss/wt, median (range) [1, 6]: 0.5 (0.2–0.8) ml/min/kg | Tmax, median (range) [1, 6]: 1.1 (1.0–2.1) h | Allergic or histamine-like reactions, infusion-related toxicity, nephrotoxicity or hepatotoxicity ([2]; 7 and 10 mg/kg/day): no instances | Changes in AST and ALT from baseline to post-treatment ([2]; 7 and 10 mg/kg/day): minimal | Renal toxicity / changes in hematology parameters ([2]; 7 and 10 mg/kg/day): no evidence of renal toxicity or significant changes in hematology parameters | Infants with AEs irrespective of causality ([2]; 7 and 10 mg/kg/day IV, ≥ 4 days, 12/13 infants): 92.3% | Deaths / discontinuations because of an AE ([2]; 7 and 10 mg/kg/day, 13 infants): No deaths occurred in this study and no patients withdrew prematurely from the study because of an AE; also recorded: No deaths or discontinuations from treatment occurred | Tolerability ([2]; doses of up to 10 mg/kg/day IV, ≥ 4 days, young infants): well tolerated | Infants with serious AEs ([2]; four infants of 13, two in each treatment group): 30.8% | Micafungin clearance rate [3]: 0.65 mL/min/kg | Average AUC ([4]; 150-mg dose): 166.7 µg·h/mL | AUC values well tolerated [4]: < 600 µg·h/mL | Micafungin clearance in children 2–8 years relative to children ≥ 9 years of age [5]: 1.5–2.0 times higher
